Assay results pooled from the literature.
Each line is one published result; the experiments were not run side by side.
MAPK14: Mitogen-activated protein kinase 14 (MAPK14, Homo sapiens, UniProt Q16539)
Dihydrofolate reductase: Dihydrofolate reductase (Bos taurus, UniProt P00376)
HTR1A: 5-hydroxytryptamine receptor 1A (HTR1A, Homo sapiens, UniProt P08908)

Structure (SMILES)	target	observed	mode	method	IC50 [µM]
CNCc1cc(-c2cc(O)ccc2OC(F)(F)F)ccc1F	Estrogen receptor (ESR1, Homo sapiens, UniProt P03372, Y537S)	coactivator recruitment	–	TR-FRET	~18
Fc1ccc(Cc2[nH]nc(-c3ccccn3)c2-c2ccnc3ccccc23)cc1	MAPK14	enzyme activity	inhibitor	ADP detection	3.5
COc1ccc(-n2nc(C(=O)c3ccc(Nc4cnccn4)cc3)sc2=N)cc1	Dihydrofolate reductase	enzyme activity	inhibitor	–	11.7
COc1ccccc1N1CCN(CC(C(=O)NC(C)(C)C)c2ccccc2)CC1 (stereo not drawn)	HTR1A	cAMP	antagonist	TR-FRET	0.376
c1ccc(-c2[nH]ccc2-c2ccnc3ccccc23)nc1	MAPK14	enzyme activity	inhibitor	ADP detection	> 30
COc1cc(C=O)cc(OC)c1O	Sucrase-isomaltase, intestinal (Si, Rattus norvegicus, UniProt P23739)	enzyme activity	inhibitor	absorbance	1110
CC(=O)C1=NN(c2ccccc2)C(=C(C#N)C(=O)c2ccc(Nc3cnccn3)cc2)S1	Dihydrofolate reductase	enzyme activity	inhibitor	–	1.95
c1ccc(-c2n[nH]cc2-c2ccncn2)nc1	MAPK14	enzyme activity	inhibitor	ADP detection	1.5
NC(=O)c1nnn(Cc2cc(Cl)c(C(=O)c3ccc(Cl)cc3)c(Cl)c2)c1N	HTR1A	cAMP	antagonist	–	1.75
N=c1sc(C(=O)c2ccc(Nc3cnccn3)cc2)nn1-c1ccc([N+](=O)[O-])cc1	Dihydrofolate reductase	enzyme activity	inhibitor	–	4.48
CC(C)(C)NS(=O)(=O)c1cccc(C(=O)N2CC3(CCC4(CC4)CC3)c3cc(NS(C)(=O)=O)ccc32)c1	Kinesin-like protein KIFC1 (KIFC1, Homo sapiens, UniProt Q9BW19)	ATPase activity	inhibitor	–	> 100
c1ccc(Cn2cc(-c3ccnc4ccccc34)c(-c3ccccn3)n2)cc1	MAPK14	enzyme activity	inhibitor	ADP detection	3
